Source: ChEMBL document CHEMBL1122868, “New antiallergic pyrano [3,2-g]quinoline-2,8-dicarboxylic acids with potential for the topical treatment of asthma” (1985)
Calls of active or inactive are those of the source. The rule behind the calls is not given here.

How the values were obtained:
Canis familiaris [1] = assay: Activity index by dog hypotension screen assay at 10 ug/Kg per min for 15 min.; format: functional, Canis lupus familiaris
Rattus norvegicus [2] = species: Rattus norvegicus; assay: Inhibitory dose by PCA test […].; format: functional; details: read-out: ID50 (the source's name)
In short: (§1)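 Rat passive cutaneous anaphylaxis. Female rats (100 g) sensitized intradermally with 0.1 mL rat anti-egg albumin reaginic serum diluted in saline. After 24 h, rats were challenged i.v. with egg albumin, Evans Blue and saline, with the compound in saline given in the same injection. Reactions measured at 20 min; groups of five. ID50 taken from a log-dose regression of 20–80% inhibition.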

Canis familiaris [3] = assay: Percent inhibition by dog hypotension screen assay at 10 ug/Kg per min for 15 min.; format: functional; details: Canis lupus familiaris, 0.25 h
Rattus norvegicus [4] = species: Rattus norvegicus; assay: Potency ratio to that of sodium cromoglycate (1.0) using PCA test.; format: functional
In short: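 Passive cutaneous anaphylaxis in female rats sensitized with reaginic anti-egg albumin serum and challenged i.v. at 24 h with antigen plus Evans Blue. Compound in saline was co-injected with antigen; groups of five. Sodium cromoglycate ID50 was determined in each experiment. Potency ratio = ID50(sodium cromoglycate)/ID50(compound), with ID50s from regression lines of inhibition against log dose.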

Canis familiaris [5] = assay: Activity index was evaluated by dog hypotension screen assay at 20 ug/Kg per min for 15 min; format: functional, Canis lupus familiaris
Canis familiaris [6] = assay: Percent inhibition was evaluated by dog hypotension screen assay at 50 ug/Kg per min for 15 min; format: functional; details: Canis lupus familiaris, 0.25 h
Canis familiaris [7] = assay: Activity index was evaluated by dog hypotension screen assay at 50 ug/Kg per min for 15 min; format: functional, Canis lupus familiaris
Monkey [8] = assay: (§2) Ability to inhibit histamine release from monkey lung lavage cells; format: functional; details: Cercopithecidae, in Primates
Rattus norvegicus [9] = species: Rattus norvegicus; assay: Ability to inhibit histamine release from rat peritoneal mast cells using PCA assay.; format: functional; in short: as §1
Rattus norvegicus [10] = species: Rattus norvegicus; assay: Ability to inhibit histamine release from rat peritoneal mast cells; format: functional
Rattus norvegicus [11] = species: Rattus norvegicus; assay: Compound was evaluated to induce phosphorylation of the 78000 molecular weight mast cell protein; Active to induce phosphorylation; format: functional
Canis familiaris [12] = species: Canis familiaris; assay: Relative activity in dog hypotension; format: functional, Canis lupus familiaris
Monkey [13] = assay: as §2; format: functional, Cercopithecidae
Canis familiaris [14] = assay: Percent inhibition was evaluated by dog hypotension screen assay at 10 ug/Kg per min for 15 min; inactive; format: functional, organism-based; details: Canis lupus familiaris
In short: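 In anaesthetized beagles (pentobarbitone 30 mg/kg i.v.), hypotensive responses to a standardized bolus of sodium cromoglycate were established. Test compound was infused i.v. for 15 min, and the cromoglycate bolus was repeated at the end of the infusion and every 30 min over 3 h. Percent inhibition was expressed as area under the curve over 3 h; single experiments.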

Rattus norvegicus [15] = species: Rattus norvegicus; assay: Ability to inhibit histamine release from rat peritoneal mast cells.; format: functional

Compound	Activity index (Canis familiaris [1])	ED50 (Rattus norvegicus [2]) [mg/kg]	inhibition in vivo at 10 µg/kg/min (Canis familiaris [3]) [%]	Potency ratio (Rattus norvegicus [4])	other results
CCCc1c2nc(C(=O)[O-])cc(Sc3ccccc3)c2cc2c(=O)cc(C(=O)[O-])oc12.[Na+].[Na+]	6.6	1.87	66	1.78	
CCn1c(C(=O)[O-])cc(=O)c2cc3c(=O)cc(C(=O)[O-])oc3cc21.[Na+].[Na+]	7.6	10	76	0.16	
CCCc1c2nc(C(=O)[O-])cc(SCC)c2cc2c(=O)cc(C(=O)[O-])oc12.[Na+].[Na+]	5.9	0.14	59	11.1	
CCCc1c2oc(C(=O)[O-])cc(=O)c2cc2c(=O)cc(C(=O)[O-])n(CCC)c12.[Na+].[Na+]	2.8	3.71	28	0.43	
CCCc1c2nc(C(=O)[O-])cc(N)c2cc2c(=O)cc(C(=O)[O-])oc12.[Na+].[Na+]		0.31		8.25	Activity index (Canis familiaris [5]): 4.1
CCCc1c2nc(C(=O)[O-])cc(N3CCCC3)c2cc2c(=O)cc(C(=O)[O-])oc12.[Na+].[Na+]	5.7	0.86	57	4.13	
Cc1c2nc(C(=O)[O-])cc(O)c2cc2c(=O)cc(C(=O)[O-])oc12.[Na+].[Na+]	6.6	0.11	66	12.7	
CC(C)CCn1c(C(=O)O)cc(=O)c2cc3c(=O)cc(C(=O)O)oc3cc21		2.05		0.54	inhibition in vivo at 50 µg/kg/min (Canis familiaris [6]): 68%; Activity index (Canis familiaris [7]): 1.4
CC=Cc1c2oc(C(=O)O)cc(=O)c2cc2c(=O)cc(C(=O)O)n(CC)c12			84		
CCCc1c2nc(C(=O)[O-])cc(Cl)c2cc2c(=O)cc(C(=O)[O-])oc12.[Na+].[Na+]	7.2	1.38	72		
CCCc1c2nc(C(=O)[O-])ccc2cc2c(=O)cc(C(=O)[O-])oc12.[Na+].[Na+]	3.8	7.11	38	0.35	
CCCc1c2oc(C(=O)[O-])cc(=O)c2cc2c(=O)cc(C(=O)[O-])n(C)c12.[Na+].[Na+]	5.5	0.21	55	6.6	
CCCc1c2nc(C(=O)[O-])cc(O)c2cc2c(=O)cc(C(=O)[O-])oc12.[Na+].[Na+]	6.5	0.03	65	80	
CCCc1c2nc(C(=O)O)cc(C)c2cc2c(=O)cc(C(=O)O)oc12	6.6	0.71	66	2.97	
CCCc1c2nc(C(=O)[O-])cc(Oc3ccccc3)c2cc2c(=O)cc(C(=O)[O-])oc12.[Na+].[Na+]	6.8	1.12	68	1.75	
CCCc1c2nc(C(=O)[O-])cc(NC)c2cc2c(=O)cc(C(=O)[O-])oc12.[Na+].[Na+]		0.22		7.13	IC30 (Monkey [8]): 28.5 µM; Potency (Rattus norvegicus [9]): 7.1; Potency (Rattus norvegicus [10]): 6; Potency (Rattus norvegicus [11]): Active to induce phosphorylation; Relative activity (Canis familiaris [12]): 1.25; Activity index (Canis familiaris [5]): 4; Relative potency (Monkey [13]): 35

Compound	Activity index (Canis familiaris [1])	ED50 (Rattus norvegicus [2]) [mg/kg]	inhibition in vivo at 10 µg/kg/min (Canis familiaris [3]) [%]	Potency ratio (Rattus norvegicus [4])	other results
CCCc1c2nc(C(=O)[O-])cc(NCC)c2cc2c(=O)cc(C(=O)[O-])oc12.[Na+].[Na+]	4.2	0.18	42	13.8	
O=C([O-])c1cc(O)c2cc3c(=O)cc(C(=O)[O-])oc3cc2n1.[Na+].[Na+]	7.8	0.22	78	11.6	
CCCc1c2nc(C(=O)[O-])cc(S(=O)(=O)c3ccccc3)c2cc2c(=O)cc(C(=O)[O-])oc12.[Na+].[Na+]	3.9	0.3	39	9.9	
CCCc1c2nc(C(=O)[O-])cc(OCC)c2cc2c(=O)cc(C(=O)[O-])oc12.[Na+].[Na+]	3.2	0.3	32	8.47	
CCCc1c(C(=O)[O-])nc2c(CCC)c3oc(C(=O)[O-])cc(=O)c3cc2c1O.[Na+].[Na+]	0.6	0.14	6	10.9	
CCCc1c2nc(C(=O)[O-])cc(Br)c2cc2c(=O)cc(C(=O)[O-])oc12.[Na+].[Na+]	4.8	0.55	48	4.62	
CCCc1c2nccc(O)c2cc2c(=O)cc(C(=O)[O-])oc12.[Na+]		6.03		0.35	
CCCc1c2nc(C(=O)[O-])cc(OC)c2cc2c(=O)cc(C(=O)[O-])oc12.[Na+].[Na+]	4.3	0.3	43	8.35	
C=CCc1c2nc(C(=O)[O-])cc(Cl)c2cc2c(=O)cc(C(=O)[O-])oc12.[Na+].[Na+]	2.1	2.4	21	1.09	
CCCc1c(C(=O)[O-])nc2c(CCC)c3oc(C(=O)[O-])cc(=O)c3cc2c1Cl.[Na+].[Na+]	0	2.45		1.14	inhibition (Canis familiaris [14]): inactive
CCCc1c2nc(C(=O)[O-])cc(O)c2cc2c(=O)ccoc12.[Na+]		0.78		6.5	
CCCc1c2nc(C(=O)[O-])cc(N(C)C(C)=O)c2cc2c(=O)cc(C(=O)[O-])oc12.[Na+].[Na+]		4.02		0.88	Activity index (Canis familiaris [5]): 1
CCCc1c2nc(C(=O)[O-])cc(Nc3ccccc3)c2cc2c(=O)cc(C(=O)[O-])oc12.[Na+].[Na+]		0.57		3.47	Activity index (Canis familiaris [5]): 3
CCCc1c2oc(C(=O)[O-])cc(=O)c2cc2c(=O)cc(C(=O)[O-])n(CC)c12.[Na+].[Na+] [NEDOCROMIL SODIUM]	6	0.95	60	1.1	IC30 (Monkey [8]): 5.2 µM; Potency (Rattus norvegicus [15]): 1; Potency (Rattus norvegicus [9]): 1.1; Potency (Rattus norvegicus [11]): Active to induce phosphorylation; Relative activity (Canis familiaris [12]): 1.9; Relative potency (Monkey [13]): 190
O=C([O-])c1cc(Cl)c2cc3c(=O)cc(C(=O)[O-])oc3cc2n1.[Na+].[Na+]	0	4.23		0.72	inhibition (Canis familiaris [14]): inactive
CCCc1c2nccc(Cl)c2cc2c(=O)cc(C(=O)[O-])oc12.[Na+]	4.8	5.38	48	0.2	
